The source of these data is ChEMBL document CHEMBL4699512, “Synthesis of non-nucleoside anti-viral cyclopropylcarboxacyl hydrazones and initial anti-HSV-1 structure-activity relationship studies” (Bioorg Med Chem Lett, 2020).

The term pIC50 denotes −log10 of the IC50, conventionally taken in molar units.

Structures are written as SMILES. pIC50: −log10 of the molar value. Calls of active or inactive are those of the source. The calls are words filed in the database; no cut-off is given here.

One data set relates to Human alphaherpesvirus 1. In words: Antiviral activity against recombinant EGFP/RFP expressing Herpes simplex virus 1 KOS infected in iPSC-neurons assessed as decrease in proportion of fluorescent cells compound added 2 hr post infection incubated for 48 hrs by flow cytometry analysis. The following applies: Induced pluripotent stem cell-derived neuron. The class given is functional, organism-based. A digest of the protocol:
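iPSC-derived neurons infected with recombinant HSV-1 derived from strain KOS, expressing EGFP from the early ICP0 promoter and monomeric RFP from the glycoprotein C promoter. Infection was scored as the proportion of fluorescent cells. Controls were uninfected cells, virus alone, and virus with acyclovir as positive control. The protocol follows the group's earlier procedure.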
As to `O=C(N/N=C/c1ccccn1)C1CC1(c1ccccc1)c1ccccc1` (stereo unspecified), the result was Active.
Still for that read-out and setting: under `O=C(N/N=C/c1cccs1)C1CC1(c1ccccc1)c1ccccc1` (stereo unspecified) stands “Active”.
The same measure, in the same setting: under `O=C(N/N=C/c1ccccc1Cl)C1CC1(c1ccccc1)c1ccccc1` (stereo unspecified) stands “Active”.
On the same count and under the same terms, to `O=C(N/N=C/c1ccccn1)C1CC1(c1ccc(OC(F)(F)F)cc1)c1ccc(OC(F)(F)F)cc1` (stereo unspecified) belongs “Active”.
For `O=C(N/N=C/c1ncc[nH]1)C1CC1(c1ccccc1)c1ccccc1` (stereo unspecified), the result was inactive.
For `O=C(N/N=C/c1ccc([N+](=O)[O-])cc1)C1CC1(c1ccccc1)c1ccccc1` (stereo unspecified), the result was inactive.
Regarding `Nc1nc2c(ncn2COCCO)c(=O)[nH]1` [ACYCLOVIR], the result was Active.
Same read-out and setting: under `O=C(N/N=C/c1c[nH]c2ccccc12)C1CC1(c1ccccc1)c1ccccc1` (stereo unspecified) stands “Active”; under `CN(C)c1ccc(/C=N/NC(=O)C2CC2(c2ccccc2)c2ccccc2)cc1` (stereo unspecified), “inactive”.
For `COc1cc(/C=N/NC(=O)C2CC2(c2ccccc2)c2ccccc2)ccc1O` (stereo unspecified), the result was inactive.
Consider `O=C(N/N=C/c1ccc(F)cc1F)C1CC1(c1ccccc1)c1ccccc1` (stereo unspecified), for which the result was inactive.
On the same count and under the same terms, under `COc1cc(/C=N/NC(=O)C2CC2(c2ccccc2)c2ccccc2)cc(OC)c1OC` (stereo unspecified) stands “Active”.
Consider `O=C(N/N=C/c1ccco1)C1CC1(c1ccccc1)c1ccccc1` (stereo unspecified), for which the outcome was Active.
For the compound `O=C(N/N=C1/CCCc2ccccc21)C1CC1(c1ccccc1)c1ccccc1` (stereo unspecified), the result was inactive.
Still for that read-out and setting: to `O=C(N/N=C/c1ccc(Br)o1)C1CC1(c1ccccc1)c1ccccc1` (stereo unspecified) belongs “inactive”; to `O=C(N/N=C/c1ccc[nH]1)C1CC1(c1ccccc1)c1ccccc1` (stereo unspecified), “Active”; to `O=C(N/N=C/c1ccc[nH]1)C1CC1(c1ccc(OC(F)(F)F)cc1)c1ccc(OC(F)(F)F)cc1` (stereo unspecified), “Active”.
`O=C(N/N=C/c1ccc(Br)cc1)C1CC1(c1ccccc1)c1ccccc1` (stereo unspecified): the outcome was inactive.
Regarding `O=C(N/N=C/C1CCCCC1)C1CC1(c1ccccc1)c1ccccc1` (stereo unspecified), the result was Active.
Same read-out and setting: under `O=C(N/N=C/c1ccc2c(c1)OCO2)C1CC1(c1ccccc1)c1ccccc1` (stereo unspecified) stands “Active”.
`O=C(N/N=C/c1c[nH]cn1)C1CC1(c1ccccc1)c1ccccc1` (stereo unspecified): the result was inactive.
Consider `O=C(N/N=C/c1cccnc1)C1CC1(c1ccccc1)c1ccccc1` (stereo unspecified), for which the outcome was inactive.

For another data set, the system named is Human alphaherpesvirus 1. In words: Antiviral activity against Herpes simplex virus 1 infected in neuronal progenitor cells assessed as decrease in fluorescent cells. The data set is classed as functional, organism-based. The following applies: Human alphaherpesvirus 1, Neuronal cell line.
Consider `Nc1nc2c(ncn2COCCO)c(=O)[nH]1` [ACYCLOVIR], for which the pIC50 is 4.56.
Still for that read-out and setting: to `O=C(N/N=C/c1ccc[nH]1)C1CC1(c1ccc(OC(F)(F)F)cc1)c1ccc(OC(F)(F)F)cc1` (stereo unspecified) belongs 4.85.

The next data set relates to Human alphaherpesvirus 1. In words: Potency index, ratio of acyclovir IC50 to compound IC50 for antiviral activity against HSV-1 infected in neuronal progenitor cells. The class given is functional, Neuronal cell line.
Conditions: not given
Regarding `O=C(N/N=C/c1ccc[nH]1)C1CC1(c1ccc(OC(F)(F)F)cc1)c1ccc(OC(F)(F)F)cc1` (stereo unspecified), the “Ratio IC50” value is on record as 2.

Another data set has as its system Neuronal cell line. Put plainly: Cytotoxicity against human neuronal progenitor cells assessed as cell viability at 25 uM. The class given is cell-based.
Conditions: not given
As to `O=C(N/N=C/c1ccc[nH]1)C1CC1(c1ccc(OC(F)(F)F)cc1)c1ccc(OC(F)(F)F)cc1` (stereo unspecified), the Activity entry is reported as “Non-Toxic”.
